ChEMBL document CHEMBL1132155, “Endothelin antagonists: substituted mesitylcarboxamides with high potency and selectivity for ET(A) receptors” (J Med Chem, 1999)
Converted amounts (≈) assume the structure as drawn.

Key:
[1] = target: T1, Endothelin-1 receptor (Homo sapiens) (UniProt P25101); assay: Competitive binding to Endothelin A receptor by displacement of [125I]ET1 (Relative IC50 was calculated as IC50 of compound/IC50 of TBC11251)
T1 sequence (whole entry): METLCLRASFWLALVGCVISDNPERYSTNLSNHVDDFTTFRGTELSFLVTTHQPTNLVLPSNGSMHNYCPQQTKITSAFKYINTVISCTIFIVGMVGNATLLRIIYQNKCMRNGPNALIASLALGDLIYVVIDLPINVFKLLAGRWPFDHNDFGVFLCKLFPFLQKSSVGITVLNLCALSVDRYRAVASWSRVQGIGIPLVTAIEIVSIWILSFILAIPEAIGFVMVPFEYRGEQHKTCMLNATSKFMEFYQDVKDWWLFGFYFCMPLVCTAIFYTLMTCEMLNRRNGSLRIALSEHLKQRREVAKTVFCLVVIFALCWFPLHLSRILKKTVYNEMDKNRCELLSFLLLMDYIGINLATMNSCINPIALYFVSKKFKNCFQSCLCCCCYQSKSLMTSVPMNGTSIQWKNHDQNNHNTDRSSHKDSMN

[2] = target: Endothelin receptor, ET-A/ET-B (Homo sapiens) (UniProt P24530+P25101); assay: Compound was evaluated for the selectivity of ET-A receptors (ET-B IC50/ ET-A IC50); assay type: protein assay
Rattus norvegicus [3] = assay: Compound was evaluated for the effective oral dose in Acute Pulmonary Hypertension Rat Model after administering 2 hours prior to experiment; assay type: functional
Outline: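 Rat model of acute hypoxia-induced pulmonary hypertension. Compound given orally 2 h before hypoxia. Reported value is the lowest tested dose giving 90–100% inhibition of mean pulmonary arterial pressure; mean systemic arterial pressure and heart rate were also monitored. Some entries give % inhibition at 5 mg/kg.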

[4] = Compound was evaluated for the aqueous solubility (AS) in mg/mL (Measured in 0.2 M phosphate buffer of pH 7.4); assay type: physicochemical; conditions: read-out: AS
Outline: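 Solubility measured in 0.2 M phosphate buffer, pH 7.4. Where a preformed sodium salt was used, it was measured in saline (9 mg/mL).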

[5] = Compound was evaluated for the biological half-life when administered orally in Acute Pulmonary Hypertension Rat Model; assay type: ADME, organism-based; conditions: in vivo, po
Outline: (§1)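 Adult Harlan Sprague–Dawley rats received 50 mg/kg by gavage in 0.5% high-viscosity carboxymethyl cellulose (5 mL/kg). Serial 200 μL tail-vein blood samples were taken at selected times into heparin-coated tubes. Red cells were removed by centrifugation and plasma stored at −80 °C. Plasma proteins were precipitated with acetonitrile before HPLC analysis; serum half-life was derived from these samples.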

Rattus norvegicus [6] = assay: Compound was evaluated for the biological half-life when administered orally in Acute Pulmonary Hypertension Rat Model; NM=Not measurable (T1/2 h); assay type: ADME, organism-based; conditions: in vivo, po; outline: as §1

Chain of Endothelin receptor, ET-A/ET-B (Homo sapiens) (P24530 whole entry, looked up, one chain of several): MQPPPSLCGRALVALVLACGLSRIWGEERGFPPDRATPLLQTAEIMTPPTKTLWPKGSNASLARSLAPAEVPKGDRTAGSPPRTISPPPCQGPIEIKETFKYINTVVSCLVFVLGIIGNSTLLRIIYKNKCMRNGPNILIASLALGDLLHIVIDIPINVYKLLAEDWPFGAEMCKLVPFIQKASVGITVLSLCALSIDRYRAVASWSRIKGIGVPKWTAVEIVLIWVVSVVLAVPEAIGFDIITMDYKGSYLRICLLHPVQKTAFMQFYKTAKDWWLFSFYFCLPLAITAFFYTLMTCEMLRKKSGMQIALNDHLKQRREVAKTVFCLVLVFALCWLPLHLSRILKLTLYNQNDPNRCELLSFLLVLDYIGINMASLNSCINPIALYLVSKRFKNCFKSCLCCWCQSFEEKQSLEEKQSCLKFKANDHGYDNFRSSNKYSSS

Relative ET-A IC50 [1] | Selectivity [2] | solubility [4] | half-life [5] | T1/2 (Rattus norvegicus [6]) | Structure (SMILES) | Effective dose (Rattus norvegicus [3])
0.09 | 22600 | – | – | – | Cc1cc(C)c(OC(=S)N(C)C)c(C)c1NC(=O)c1sccc1S(=O)(=O)Nc1onc(C)c1Cl | –
0.08 | 32900 | < 10 mg/mL | 2.3 h | – | Cc1cc(C)c(NC(=O)c2sccc2S(=O)(=O)Nc2onc(C)c2Cl)c(C)c1CC#N | 5 mg/kg
0.07 | 30400 | – | – | – | Cc1cc(C)c(NC(=O)c2sccc2S(=O)(=O)Nc2onc(C)c2C)c(C)c1CO | –
0.11 | 10900 | 83 mg/mL (≈ 182 mM) | 7.3 h | – | Cc1cc(C)c(NC(=O)c2sccc2S(=O)(=O)Nc2onc(C)c2Cl)c(C)c1O | 5 mg/kg
2.3 | 1630 | – | – | – | Cc1cc(C)c(OS(=O)(=O)N(C)C)c(C)c1NC(=O)c1sccc1S(=O)(=O)Nc1onc(C)c1Cl | –
0.07 | 36600 | 50 mg/mL (≈ 104 mM) | 1 h | – | Cc1cc(C)c(N(C)C)c(C)c1NC(=O)c1sccc1S(=O)(=O)Nc1onc(C)c1Cl | –
0.11 | 6970 | – | – | – | CC(=O)Oc1c(C)cc(C)c(NC(=O)c2sccc2S(=O)(=O)Nc2onc(C)c2Cl)c1C | –
0.13 | 7640 | – | 3.86 h | – | COc1c(C)cc(C)c(CC(=O)c2sccc2S(=O)(=O)Nc2onc(C)c2Cl)c1C | –
0.06 | 27800 | 30 mg/mL (≈ 57.8 mM) | 1.5 h | – | Cc1cc(C)c(S(N)(=O)=O)c(C)c1NC(=O)c1sccc1S(=O)(=O)Nc1onc(C)c1Cl | 5 mg/kg
56.4 | 95 | – | – | – | Cc1cc(C)c(CNC(=O)c2sccc2S(=O)(=O)Nc2onc(C)c2Cl)c(C)c1CC#N | –
0.1 | 37700 | 37 mg/mL (≈ 79.6 mM) | 1.8 h | – | Cc1cc(C)c(NC(=O)c2sccc2S(=O)(=O)Nc2onc(C)c2Cl)c(C)c1C#N | –
0.07 | 59400 | – | – | – | Cc1cc(C)c(OCC2CC2)c(C)c1NC(=O)c1sccc1S(=O)(=O)Nc1onc(C)c1Cl | –
0.08 | 10800 | – | 3.9 h | – | Cc1cc(C)c(CC(=O)c2sccc2S(=O)(=O)Nc2onc(C)c2Cl)c(C)c1O | –
0.11 | 41700 | < 10 mg/mL | 2.1 h | – | Cc1cc(C)c(NS(C)(=O)=O)c(C)c1NC(=O)c1sccc1S(=O)(=O)Nc1onc(C)c1Cl | –
0.1 | 14600 | < 10 mg/mL | 1.8 h | – | Cc1cc(C)c(NC(=O)c2sccc2S(=O)(=O)Nc2onc(C)c2C)c(C)c1CC#N | –
0.06 | 160000 | – | – | – | CC(=O)OCc1c(C)cc(C)c(NC(=O)c2sccc2S(=O)(=O)Nc2onc(C)c2C)c1C | –
0.06 | 8550 | 70 mg/mL (≈ 146 mM) | 3.1 h | – | Cc1cc(C)c(NC(=O)c2sccc2S(=O)(=O)Nc2noc(C)c2Cl)c(C)c1CC#N | –
0.01 | 29200 | 43 mg/mL (≈ 83.8 mM) | < 1 h | – | COc1cc(C#N)c(NC(=O)c2sccc2S(=O)(=O)Nc2onc(C)c2Cl)c(OC)c1OC | –
5.63 | – | – | – | – | Cc1cc2c(cc1C(C)C(=O)c1sccc1S(=O)(=O)Nc1onc(C)c1Cl)OCO2 (stereo not drawn) | –
5.36 | – | – | – | – | Cc1cc2c(cc1C(CC(=O)O)C(=O)c1sccc1S(=O)(=O)Nc1onc(C)c1Cl)OCO2 (stereo not drawn) | –
3110 | 3 | – | – | – | Cc1noc(NS(=O)(=O)c2ccsc2C(=O)Nc2c(C)c(CC#N)c(C)c(CC#N)c2C)c1Cl | –
0.25 | 9160 | – | – | – | Cc1nc(C)c(NC(=O)c2sccc2S(=O)(=O)Nc2onc(C)c2Cl)c(C)n1 | –
0.05 | 22200 | – | – | Not Active | COC(=O)Oc1c(C)cc(C)c(NC(=O)c2sccc2S(=O)(=O)Nc2onc(C)c2Cl)c1C | –

Relative ET-A IC50 [1] | Selectivity [2] | solubility [4] | half-life [5] | T1/2 (Rattus norvegicus [6]) | Structure (SMILES) | Effective dose (Rattus norvegicus [3])
0.24 | 9390 | – | – | – | Cc1cc(C)c(CC(=O)c2sccc2S(=O)(=O)Nc2onc(C)c2Cl)c(C)c1 | –
0.1 | 7050 | 23 mg/mL (≈ 52.3 mM) | 2.5 h | – | Cc1cc(C)c(NC(=O)c2sccc2S(=O)(=O)Nc2onc(C)c2Cl)c(C)c1 | –
0.88 | – | – | – | – | Cc1cc(C)c(NC(=O)c2sccc2S(=O)(=O)Nc2onc(C)c2Cl)c(C)c1CN(C)C | –
1 | 3210 | < 10 mg/mL | 4.1 h | – | Cc1cc2c(cc1CC(=O)c1sccc1S(=O)(=O)Nc1onc(C)c1Cl)OCO2 [SITAXENTAN] | 5 mg/kg
0.05 | 23000 | – | – | – | Cc1cc(C)c(OCC(=O)O)c(C)c1NC(=O)c1sccc1S(=O)(=O)Nc1onc(C)c1Cl | –
0.16 | 36200 | – | – | – | COC(=O)c1cc(C)cc(C)c1NC(=O)c1sccc1S(=O)(=O)Nc1onc(C)c1Cl | –
0.79 | – | – | – | – | Cc1cc(C)c(C(=O)O)c(C)c1NC(=O)c1sccc1S(=O)(=O)Nc1onc(C)c1Cl | –
0.06 | 56400 | < 10 mg/mL | 1.8 h | – | COc1c(C)cc(C)c(NC(=O)c2sccc2S(=O)(=O)Nc2onc(C)c2Cl)c1C | –
5.56 | 1530 | – | – | – | CCOC(=O)N(C(=O)c1sccc1S(=O)(=O)Nc1onc(C)c1Cl)c1c(C)cc(C)c(O)c1C | –
0.12 | 59900 | – | – | – | Cc1cc(C)c(NC(=O)c2sccc2S(=O)(=O)Nc2onc(C)c2Cl)c(C)c1CC(=O)O | –
0.04 | 111000 | 65 mg/mL (≈ 138 mM) | 1.4 h | – | Cc1cc(C)c(NC(=O)c2sccc2S(=O)(=O)Nc2onc(C)c2Cl)c(C)c1CO | 15 mg/kg
0.21 | 41900 | – | – | – | COC(=O)c1c(C)cc(C)c(NC(=O)c2sccc2S(=O)(=O)Nc2onc(C)c2Cl)c1C | –
38.4 | 59 | – | – | – | Cc1cc2c(cc1C(CCBr)C(=O)c1sccc1S(=O)(=O)Nc1onc(C)c1Cl)OCO2 (stereo not drawn) | –
0.34 | 6700 | – | – | Not Active | Cc1cc(C)c(OC(N)=O)c(C)c1NC(=O)c1sccc1S(=O)(=O)Nc1onc(C)c1Cl | –
0.15 | – | – | – | – | Cc1cc(C)c(N2CCCC2)c(C)c1NC(=O)c1sccc1S(=O)(=O)Nc1onc(C)c1Cl | –
0.21 | 16200 | – | – | – | Cc1cc(C)c(NC(=O)c2sccc2S(=O)(=O)Nc2onc(C)c2Cl)c(C)c1COC(=S)N(C)C | –
0.06 | 850000 | – | 0.5 h | – | CC(=O)OCc1c(C)cc(C)c(NC(=O)c2sccc2S(=O)(=O)Nc2onc(C)c2Cl)c1C | 5 mg/kg
1.97 | 1080 | – | – | – | Cc1noc(NS(=O)(=O)c2ccsc2C(=O)Nc2c(C)c(C)c(C)c(C)c2C)c1Cl | –
0.5 | – | – | – | – | COCCOCCOCC(=O)Oc1c(C)cc(C)c(NC(=O)c2sccc2S(=O)(=O)Nc2onc(C)c2Cl)c1C | –
1.15e+06 | 0.004 | – | – | – | Cc1cc(C)c(CNC(=O)c2sccc2S(=O)(=O)Nc2onc(C)c2Cl)c(C)c1 | –
0.06 | 3500 | – | – | – | Cc1cc(C)c(NC(=O)c2sccc2S(=O)(=O)Nc2noc(C)c2Cl)c(C)c1CO | –
0.03 | 38400 | – | – | – | CC(=O)OCc1c(C)cc(C)c(NC(=O)c2sccc2S(=O)(=O)Nc2noc(C)c2Cl)c1C | –
0.07 | 114000 | – | – | – | COC(=O)Cc1c(C)cc(C)c(NC(=O)c2sccc2S(=O)(=O)Nc2onc(C)c2Cl)c1C | –
